The target in data set [1] is DOR (Mus musculus, UniProt P32300). The data set is described as follows: Radioligand competition binding assay, DOR. (In general: In a radioligand displacement assay an active substance lowers the binding of a labelled ligand.)
Data set [2] deals with mice. The data set can be described thus: Warm-water tail immersion assay. The data set is classed as in vivo, mouse. Conditions: for Blockage of the morphine-mediated antinociception: 10 mg/kg s.c. in the presence of morphine (10 mg/kg); for Antinociception effect (% MPE): 10 mg/kg s.c., 56 °C. The method, boiled down: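 Male Swiss-Webster mice (23–35 g, 7–8 weeks), n = 5 per group. Single test-compound dose of 10 mg/kg given subcutaneously at time 0. Tail-flick latency measured in water at 56 ± 0.1 °C. Saline served as negative control and morphine as positive control. Response expressed as % maximum possible effect, reported as mean ± SD.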

For data set [3], the target named is T1, MOR (Mus musculus, UniProt P42866). The data set can be described thus: Radioligand competition binding assay, MOR. As to conditions: for Selectivity δ/μ: ratio of Ki values DOR/MOR; for Selectivity κ/μ: ratio of Ki values KOR/MOR.
The target of data set [4] is T1, MOR. The data set is described as follows: MOR [35S]-GTPγS functional assay. Format: biochemical. In general terms: GTPγS resists hydrolysis and so accumulates on activated G proteins.
Data set [5] concerns the target T1, MOR. As to conditions: low MOR-expressing CHO cells and mouse thalamus; cited from earlier work.
Data set [6] relates to morphine-pelleted mice. The data set can be described thus: Opioid withdrawal study in chronic morphine-pelleted mice. Format: in vivo, mouse. Conditions: 1 mg/kg s.c.
Data set [7] concerns the target KOR (Mus musculus, UniProt P33534). The data set can be described thus: Radioligand competition binding assay, KOR.

Turning to `Cc1c[nH]c2c(C(=O)N[C@H]3CC[C@@]4(O)[C@H]5Cc6ccc(O)c7c6[C@@]4(CCN5CC4CC4)[C@H]3O7)cccc12` [Compound 30, 17-Cyclopropylmethyl-3,14β-dihydroxy-4,5α-epoxy-6α-(3-methyl-indole-7-carboxamido)morphinan], the Ki (commonly the dissociation constant of the complex between target and ligand, obtained from inhibition or displacement) in data set [1] is 0.0138 ± 0.00402 µM. In data set [2], the “Blockage of the morphine-mediated antinociception” value is “different degrees of inhibition of morphine’s antinociceptive effect”.

As to `N#Cc1cc2cccc(C(=O)N[C@H]3CC[C@@]4(O)[C@H]5Cc6ccc(O)c7c6[C@@]4(CCN5CC4CC4)[C@H]3O7)c2[nH]1` [Compound 20, 17-Cyclopropylmethyl-3,14β-dihydroxy-4,5α-epoxy-6α-(2-cyano-indole-7-carboxamido)morphinan], the “Selectivity δ/μ” value in data set [3] came out at 12.2. Moreover, in data set [1], the affinity, expressed as Ki, was 0.0107 ± 0.00093 µM.

Turning to `O=C(N[C@H]1CC[C@@]2(O)[C@H]3Cc4ccc(O)c5c4[C@@]2(CCN3CC2CC2)[C@H]1O5)c1cccc2cc(-c3ccccc3)[nH]c12` [Compound 22, 17-Cyclopropylmethyl-3,14β-dihydroxy-4,5α-epoxy-6α-(2-phenyl-indole-7-carboxamido)morphinan], in data set [3], the “Selectivity δ/μ” value worked out at 2.2. For the same molecule, affinity in data set [1] was put at a Ki of 0.00536 ± 0.001 µM.

Regarding `N#Cc1c[nH]c2c(C(=O)N[C@H]3CC[C@@]4(O)[C@H]5Cc6ccc(O)c7c6[C@@]4(CCN5CC4CC4)[C@H]3O7)cccc12` [Compound 25, 17-Cyclopropylmethyl-3,14β-dihydroxy-4,5α-epoxy-6α-(3-cyano-indole-7-carboxamido)morphinan], the “Selectivity κ/μ” value in data set [3] is on record as 6.3. The same molecule showed a Ki in data set [1] of 0.0122 ± 0.0022 µM.

The molecule `O=C(N[C@H]1CC[C@@]2(O)[C@H]3Cc4ccc(O)c5c4[C@@]2(CCN3CC2CC2)[C@H]1O5)c1cccc2cc(Br)[nH]c12` [Compound 18, 17-Cyclopropylmethyl-3,14β-dihydroxy-4,5α-epoxy-6α-(2-bromo-indole-7-carboxamido)morphinan] came in with a Ki in data set [1] of 0.00673 ± 0.001 µM. The EC50 (in general, the concentration that produces a half-maximal response) in data set [4] turned out to be 0.00236 ± 0.0007 µM. In addition, the “Blockage of the morphine-mediated antinociception” value in data set [2] is “different degrees of inhibition of morphine’s antinociceptive effect”.

For the molecule `O=C(N[C@H]1CC[C@@]2(O)[C@H]3Cc4ccc(O)c5c4[C@@]2(CCN3CC2CC2)[C@H]1O5)c1cc2ccccc2cn1` [NAQ, 17-cyclopropylmethyl-3,14β-dihydroxy-4,5α-epoxy-6α-(isoquinoline-3-carboxamido)-morphinan], the “Shift of DAMGO concentration effect curve” value in data set [5] is “parallel rightward shift in the concentration effect curve of MOR full agonist DAMGO”.

On to `O=C(N[C@@H]1CC[C@@]2(O)[C@H]3Cc4ccc(O)c5c4[C@@]2(CCN3CC2CC2)[C@H]1O5)c1ccncc1` [NAP, 17-Cyclopropylmethyl-3,14β-dihydroxy-4,5α-epoxy-6β-[(4′-pyridyl)carboxamido]morphinan], for which the “Shift of DAMGO concentration effect curve” value in data set [5] is “parallel rightward shift in the concentration effect curve of MOR full agonist DAMGO”.

Molecule `O=C(N[C@H]1CC[C@@]2(O)[C@H]3Cc4ccc(O)c5c4[C@@]2(CCN3CC2CC2)[C@H]1O5)c1cccc2c(C3CCCC3)c[nH]c12` [Compound 32, 17-Cyclopropylmethyl-3,14β-dihydroxy-4,5α-epoxy-6α-(3-cyclo-pentyl-indole-7-carboxamido)morphinan] yielded a Ki in data set [1] of 0.0282 ± 0.0054 µM.

In data set [1], `O=C(N[C@@H]1CC[C@@]2(O)[C@H]3Cc4ccc(O)c5c4[C@@]2(CCN3CC2CC2)[C@H]1O5)c1cccc2c(C3CCCC3)c[nH]c12` [Compound 15, 17-Cyclopropylmethyl-3,14β-dihydroxy-4,5α-epoxy-6β-(3-cyclo-pentyl-indole-7-carboxamido)morphinan] yielded a Ki of 0.00988 ± 0.00113 µM. For the same molecule, a half-maximal response in data set [4] (EC50) required 0.00228 ± 0.00059 µM.

Consider `Cl.O=Cc1c[nH]c2c(C(=O)N[C@@H]3CC[C@@]4(O)[C@H]5Cc6ccc(O)c7c6[C@@]4(CCN5CC4CC4)[C@H]3O7)cccc12` [Compound 10, 17-Cyclopropylmethyl-3,14β-dihydroxy-4,5α-epoxy-6β-(3-formyl-indole-7-carboxamido)morphinan], for which, in data set [3], the “Selectivity δ/μ” value came out at 35.1.

In turn, `O=C(N[C@H]1CC[C@@]2(O)[C@H]3Cc4ccc(O)c5c4[C@@]2(CCN3CC2CC2)[C@H]1O5)c1cccc2cc(Cl)[nH]c12` [Compound 19, 17-Cyclopropylmethyl-3,14β-dihydroxy-4,5α-epoxy-6α-(2-chloro-indole-7-carboxamido)morphinan] came in with a Ki in data set [1] of 0.00182 ± 6e-05 µM.

In the case of `O=C(N[C@@H]1CC[C@@]2(O)[C@H]3Cc4ccc(O)c5c4[C@@]2(CCN3CC2CC2)[C@H]1O5)c1cccc2c([N+](=O)[O-])c[nH]c12` [Compound 9, 17-Cyclopropylmethyl-3,14β-dihydroxy-4,5α-epoxy-6β-(3-nitro-indole-7-carboxamido)morphinan], the Ki in data set [1] came to 0.0256 ± 0.00806 µM. Moreover, the “Antinociception effect (% MPE)” value in data set [2] is recorded as “noticeable antinociception”.

Consider `O=C(N[C@H]1CC[C@@]2(O)[C@H]3Cc4ccc(O)c5c4[C@@]2(CCN3CC2CC2)[C@H]1O5)c1cccc2c([N+](=O)[O-])c[nH]c12` [Compound 26, 17-Cyclopropylmethyl-3,14β-dihydroxy-4,5α-epoxy-6α-(3-nitro-indole-7-carboxamido)morphinan], for which, in data set [3], the “Selectivity δ/μ” value came to 20.3 and the “Selectivity κ/μ” value was 9.2. Further, in data set [1], the Ki is 0.0216 ± 0.00257 µM.

For the molecule `O=C(N[C@@H]1CC[C@@]2(O)[C@H]3Cc4ccc(O)c5c4[C@@]2(CCN3CC2CC2)[C@H]1O5)c1cccc2cc(Br)[nH]c12` [Compound 1, 17-Cyclopropylmethyl-3,14β-dihydroxy-4,5α-epoxy-6β-(2-bromo-indole-7-carboxamido)morphinan], the Ki in data set [1] was 0.00304 ± 0.00027 µM.

In data set [1], `O=C(N[C@H]1CC[C@@]2(O)[C@H]3Cc4ccc(O)c5c4[C@@]2(CCN3CC2CC2)[C@H]1O5)c1cccc2c(Cl)c[nH]c12` [Compound 24, 17-Cyclopropylmethyl-3,14β-dihydroxy-4,5α-epoxy-6α-(3-chloro-indole-7-carboxamido)morphinan] yielded an inhibition constant Ki of 0.0371 ± 0.00946 µM.

For `C=CCN1CC[C@]23c4c5ccc(O)c4O[C@H]2C(=O)CC[C@@]3(O)[C@H]1C5` [NLX, naloxone, reference compound], the Withdrawal symptoms result in data set [6] was “induced significant withdrawal symptoms”.

Regarding `O=C(N[C@@H]1CC[C@@]2(O)[C@H]3Cc4ccc(O)c5c4[C@@]2(CCN3CC2CC2)[C@H]1O5)c1cccc2c(C3CCCCC3)c[nH]c12` [Compound 16, 17-Cyclopropylmethyl-3,14β-dihydroxy-4,5α-epoxy-6β-(3-cyclo-hexyl-indole-7-carboxamido)morphinan], the Ki in data set [1] is 0.064 ± 0.00199 µM.

Turning to `CC(=O)c1c[nH]c2c(C(=O)N[C@H]3CC[C@@]4(O)[C@H]5Cc6ccc(O)c7c6[C@@]4(CCN5CC4CC4)[C@H]3O7)cccc12` [Compound 28, 17-Cyclopropylmethyl-3,14β-dihydroxy-4,5α-epoxy-6α-(3-acetyl-indole-7-carboxamido)morphinan], the figures for the Ki in data set [7] and in data set [1] were 0.00639 ± 0.00107 µM and 0.0109 ± 0.00158 µM, respectively.

Consider `CC(C)c1c[nH]c2c(C(=O)N[C@@H]3CC[C@@]4(O)[C@H]5Cc6ccc(O)c7c6[C@@]4(CCN5CC4CC4)[C@H]3O7)cccc12` [Compound 14, 17-Cyclopropylmethyl-3,14β-dihydroxy-4,5α-epoxy-6β-(3-iso-propyl-indole-7-carboxamido)morphinan], for which, in data set [1], the affinity, expressed as Ki, was 0.0198 ± 0.00272 µM.

In turn, `O=Cc1c[nH]c2c(C(=O)N[C@H]3CC[C@@]4(O)[C@H]5Cc6ccc(O)c7c6[C@@]4(CCN5CC4CC4)[C@H]3O7)cccc12` [Compound 27, 17-Cyclopropylmethyl-3,14β-dihydroxy-4,5α-epoxy-6α-(3-formyl-indole-7-carboxamido)morphinan] registered a Ki in data set [1] of 0.0119 ± 0.00191 µM.

Consider `O=C(N[C@H]1CC[C@@]2(O)[C@H]3Cc4ccc(O)c5c4[C@@]2(CCN3CC2CC2)[C@H]1O5)c1cccc2c(-c3ccccc3)c[nH]c12` [Compound 34, 17-Cyclopropylmethyl-3,14β-dihydroxy-4,5α-epoxy-6α-(3-phenyl-indole-7-carboxamido)morphinan], for which the Ki in data set [1] was found to be 0.015 ± 0.00271 µM.

In the case of `Cc1c[nH]c2c(C(=O)N[C@@H]3CC[C@@]4(O)[C@H]5Cc6ccc(O)c7c6[C@@]4(CCN5CC4CC4)[C@H]3O7)cccc12` [Compound 13, 17-Cyclopropylmethyl-3,14β-dihydroxy-4,5α-epoxy-6β-(3-methyl-indole-7-carboxamido)morphinan], in data set [3], the “Selectivity δ/μ” value came to 61.3 and the “Selectivity κ/μ” value is 2.2. In addition, the Ki in data set [1] came out at 0.0279 ± 0.00593 µM. The “Antinociception effect (% MPE)” value in data set [2] is listed as “noticeable antinociception”.

As to `O=C(N[C@@H]1CC[C@@]2(O)[C@H]3Cc4ccc(O)c5c4[C@@]2(CCN3CC2CC2)[C@H]1O5)c1cccc2c(Cl)c[nH]c12` [Compound 7, 17-Cyclopropylmethyl-3,14β-dihydroxy-4,5α-epoxy-6β-(3-chloro-indole-7-carboxamido)morphinan], the Ki in data set [7] amounted to 0.00033 ± 5e-05 µM; in data set [1] it was 0.00443 ± 0.00106 µM. In addition, in data set [2], the “Antinociception effect (% MPE)” value is “noticeable antinociception”.

Molecule `Cc1cc2cccc(C(=O)N[C@@H]3CC[C@@]4(O)[C@H]5Cc6ccc(O)c7c6[C@@]4(CCN5CC4CC4)[C@H]3O7)c2[nH]1` [Compound 4, 17-Cyclopropylmethyl-3,14β-dihydroxy-4,5α-epoxy-6β-(2-methyl-indole-7-carboxamido)morphinan] displayed a Ki in data set [1] of 0.0159 ± 0.00038 µM.

The values are drawn from publication PMC10546487 (Journal of medicinal chemistry, 2022).
